Assay results taken from ChEMBL document CHEMBL4680230, “Discovery of aryl-piperidine derivatives as potential antipsychotic agents using molecular hybridization strategy” (Eur J Med Chem, 2020).
pEC50, pIC50, pKi: −log10 of the molar value.

How the values were obtained:
D(2) dopamine receptor = D(2) dopamine receptor (Homo sapiens, UniProt P14416); experiment: Antagonist activity at human D2 receptor expressed in HEK293 cells incubated for 60 mins by Eu-cAMP tracer based LANCE ultra cAMP assay; type: cell-based; details: for pIC50: read-out: IC50; for IC50: hek293
Chain of D(2) dopamine receptor (P14416 whole entry): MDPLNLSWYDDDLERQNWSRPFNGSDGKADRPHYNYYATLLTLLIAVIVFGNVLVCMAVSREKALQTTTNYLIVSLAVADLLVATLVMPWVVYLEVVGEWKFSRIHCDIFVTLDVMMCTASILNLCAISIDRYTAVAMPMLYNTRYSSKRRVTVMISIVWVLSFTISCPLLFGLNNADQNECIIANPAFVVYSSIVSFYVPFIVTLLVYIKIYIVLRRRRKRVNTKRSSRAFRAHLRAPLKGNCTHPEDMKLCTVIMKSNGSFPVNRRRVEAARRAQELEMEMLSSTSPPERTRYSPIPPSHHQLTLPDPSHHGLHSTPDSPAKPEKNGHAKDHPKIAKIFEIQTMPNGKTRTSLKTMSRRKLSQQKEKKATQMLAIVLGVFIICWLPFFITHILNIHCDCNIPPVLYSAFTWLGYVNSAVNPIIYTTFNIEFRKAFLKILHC

[1] = molecular target: T1, 5-hydroxytryptamine receptor 1A (Homo sapiens, UniProt P08908); experiment: Agonist activity at human 5H1A receptor expressed in HEK293 cells incubated for 60 mins by Eu-cAMP tracer based LANCE ultra cAMP assay; type: functional, cell-based; details: for pEC50: read-out: EC50; for EC50: hek293
T1 sequence (P08908 whole entry): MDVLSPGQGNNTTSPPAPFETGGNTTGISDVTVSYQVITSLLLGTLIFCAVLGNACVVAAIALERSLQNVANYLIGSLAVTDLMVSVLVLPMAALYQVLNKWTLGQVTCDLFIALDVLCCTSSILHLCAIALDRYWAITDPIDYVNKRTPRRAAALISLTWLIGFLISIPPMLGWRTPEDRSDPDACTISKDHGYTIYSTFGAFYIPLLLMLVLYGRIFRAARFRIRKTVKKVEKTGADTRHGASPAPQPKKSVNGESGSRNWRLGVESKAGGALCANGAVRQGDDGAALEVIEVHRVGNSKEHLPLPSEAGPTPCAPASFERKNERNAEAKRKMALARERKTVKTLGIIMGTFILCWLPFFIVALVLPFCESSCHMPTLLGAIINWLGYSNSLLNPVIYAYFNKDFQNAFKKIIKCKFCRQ
Method in brief: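 Cell-based TR-FRET cAMP assay on human 5-HT1A receptor-expressing cells. Cells were collected in stimulation buffer, added to the compound, centrifuged briefly and incubated 60 min at room temperature. Eu-cAMP tracer and ULight-anti-cAMP were then added, followed by another 60 min at room temperature before reading. The reference agonist was 8-OH-DPAT. […] came from sigmoidal nonlinear regression.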

[2] = molecular target: 5-hydroxytryptamine receptor 2A (Homo sapiens, UniProt P28223); experiment: Antagonist activity at human 5HT2A receptor expressed in CHO-K1 cells measured after 15 mins by FLIPR assay; type: cell-based; details: for pIC50: read-out: IC50; for IC50: cho-k1
Chain of 5-hydroxytryptamine receptor 2A (P28223 whole entry): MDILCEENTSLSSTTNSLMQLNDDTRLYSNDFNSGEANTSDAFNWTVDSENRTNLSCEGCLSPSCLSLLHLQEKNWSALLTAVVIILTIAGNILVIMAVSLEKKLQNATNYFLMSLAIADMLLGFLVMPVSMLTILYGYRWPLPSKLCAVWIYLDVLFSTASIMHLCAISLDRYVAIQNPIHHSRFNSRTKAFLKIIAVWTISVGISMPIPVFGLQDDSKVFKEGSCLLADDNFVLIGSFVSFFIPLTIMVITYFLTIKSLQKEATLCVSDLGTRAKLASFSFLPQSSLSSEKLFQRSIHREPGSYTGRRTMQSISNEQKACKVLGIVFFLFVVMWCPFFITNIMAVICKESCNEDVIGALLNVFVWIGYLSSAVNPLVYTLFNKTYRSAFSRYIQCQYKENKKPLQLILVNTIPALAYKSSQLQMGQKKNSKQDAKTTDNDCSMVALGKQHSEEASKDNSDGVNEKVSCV

[3] = Half life in mouse liver microsomes measured after 60 mins in presence of NADPH by LC-MS/MS analysis; type: ADME, Microsome
Method in brief: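 Mouse liver microsomes (20 mg/ml stock) were incubated with compound in 0.1 M PBS, pH 7.4, at 37 °C. Compound came from a 1 mM methanol stock, diluted in methanol/water. Reaction was started with NADPH (10 mM stock). Aliquots at 0, 5, 10, 20, 40 and 60 min were quenched in cold methanol and centrifuged at 4 °C. Supernatants were analysed by LC-MS/MS.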

[4] = AUC (0 to 24 hrs) in ICR mouse at 5 mg/kg, iv; type: ADME, organism-based; set-up: time < 24 hr, route intravenous, dose 5 mg/kg; details: in vivo
Method in brief: (§1)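 Pharmacokinetics in ICR mice, n = 6 per group, after a single 5 mg/kg intravenous dose or a 25 mg/kg oral dose. Plasma exposure gave AUC over 0–24 h, t1/2, Cmax and Tmax. Oral bioavailability was derived from comparison of the two routes.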

[5] = Half life in ICR mouse at 5 mg/kg, iv; type: ADME, organism-based; details: in vivo; method in brief: as §1
[6] = AUC (0 to 24 hrs) in ICR mouse at 25 mg/kg, po; type: ADME, organism-based; set-up: time < 24 hr, route oral, dose 25 mg/kg; details: in vivo; method in brief: as §1
[7] = Half life in ICR mouse at 25 mg/kg, po; type: ADME, organism-based; details: in vivo; method in brief: as §1
[8] = Cmax in ICR mouse at 25 mg/kg, po; type: ADME, organism-based; set-up: route oral, dose 25 mg/kg; details: in vivo; method in brief: as §1
[9] = Tmax in ICR mouse at 25 mg/kg, po; type: ADME, organism-based; details: in vivo; method in brief: as §1
[10] = Oral bioavailability in ICR mouse at 25 mg/kg; type: ADME, organism-based; details: in vivo; method in brief: as §1
[11] = Plasma concentration in ICR mouse at 1 mg/kg, iv measured after 1 hr; type: ADME, organism-based
Method in brief: (§2)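 Brain penetration in ICR mice, n = 3 per group, given 1 mg/kg intravenously. Plasma, cerebrospinal fluid and brain levels were measured at 1 h and 4 h post-dose. Kp is the brain-to-plasma concentration ratio.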

[12] = Drug concentration in ICR mouse cerebrospinal fluid at 1 mg/kg, iv measured after 1 hr; type: ADME, organism-based; details: read-out: Drug uptake; method in brief: as §2
[13] = Drug concentration in ICR mouse brain at 1 mg/kg, iv measured after 1 hr; type: ADME, organism-based; method in brief: as §2
[14] = Brain to plasma partition coefficient, Kp of compound in ICR mouse at 1 mg/kg, iv measured after 1 hr; type: ADME, organism-based; method in brief: as §2
[15] = Plasma concentration in ICR mouse at 1 mg/kg, iv measured after 4 hrs; type: ADME, organism-based; method in brief: as §2
[16] = Drug concentration in ICR mouse brain at 1 mg/kg, iv measured after 4 hrs; type: ADME, organism-based; method in brief: as §2
[17] = Brain to plasma partition coefficient, Kp of compound in ICR mouse at 1 mg/kg, iv measured after 4 hrs; type: ADME, organism-based; method in brief: as §2
[18] = molecular target: T1, 5-hydroxytryptamine receptor 1A; experiment: Displacement of [3H]5-HT from recombinant 5HT1A receptor (unknown origin) expressed in CHO cell membrane measured after 50 mins by microbeta scintillation counting method; type: cell membranes
[19] = molecular target: T1, 5-hydroxytryptamine receptor 1A; experiment: Agonist activity at recombinant 5HT1A receptor (unknown origin) expressed in CHO cell membrane assessed as [35S]GTPgammaS binding by liquid scintillation counting method; type: functional, cell membranes

Row | Compound | pIC50 (D(2) dopamine receptor) | pEC50 [1] | pIC50 [2] | EC50 [1] | also measured
1 | CCCN(CCCN1CCN(c2cccc(Cl)c2Cl)CC1)C(=O)c1ccccc1 | 6.31 | 6.35 | 5.49 |  | 
2 | CC(C)N(CCCN1CCN(c2cccc(Cl)c2Cl)CC1)C(=O)c1ccccc1 | 6.28 | 7.34 | 5.70 |  | 
3 | COc1ccccc1N1CCN(CCCN(CC2CC2)C(=O)c2ccccc2)CC1 |  |  |  | Not Active | IC50 [2]: Not Active
4 | CCCN(CCCN1CCN(c2ccccn2)CC1)C(=O)c1ccccc1 | 5.16 | 7.26 | 5.12 |  | 
5 | O=C(c1ccccc1)N(CCCN1CCN(c2cccc(Cl)c2Cl)CC1)CC1CC1 |  | 6.76 | 6.11 |  | 
6 | O=C(c1ccccc1)N(CCCN1CCN(c2ccccn2)CC1)C1COC1 |  | 6.43 |  |  | IC50 (D(2) dopamine receptor): Not Active; IC50 [2]: Not Active
7 | COc1ccccc1N1CCN(CCCN(C(=O)c2ccccc2)C2COC2)CC1 | 5.42 |  |  | Not Active | IC50 [2]: Not Active
8 | O=C(c1ccccc1)N(CCCN1CCN(c2ccccn2)CC1)CC1CC1 |  | 7.60 | 5.11 |  | IC50 (D(2) dopamine receptor): Not Active
9 | COc1ccccc1N1CCN(CCCN(C(=O)c2ccccc2)C(C)C)CC1 |  |  |  | Not Active | IC50 [2]: Not Active
10 | O=C(CN1CCN(CCCc2c[nH]c3ccc(F)cc23)CC1)N(c1ccccc1)C1CCCCC1 |  | 8.15 |  |  | pKi (D(2) dopamine receptor): 5.67; pKi [2]: 6.68; pKi [18]: 7.28; pEC50 [19]: 8.15
11 | CC(C)N(CCCN1CCN(c2ccccn2)CC1)C(=O)c1ccccc1 |  | 7.64 |  |  | IC50 (D(2) dopamine receptor): Not Active; IC50 [2]: Not Active
12 | O=C(c1ccccc1)N(CCCN1CCN(c2cccc(Cl)c2Cl)CC1)C1COC1 | 5.73 | 6.23 | 5.66 |  | 

Now from value to molecule, other results behind:

Row | pIC50 (D(2) dopamine receptor) | pEC50 [1] | pIC50 [2] | EC50 [1] | Compound | also measured
13 | 8.64 |  | 7.03 | Not Active | O=S(=O)(c1ccc(C(F)(F)F)cc1)N(CCCN1CCC(c2noc3cc(F)ccc23)CC1)C1COC1 | 
14 | 8.44 |  | 7.95 | Not Active | N#Cc1ccc(S(=O)(=O)N(CCCN2CCC(c3noc4cc(F)ccc34)CC2)C2COC2)cc1 | 
15 | 6.81 |  | 7.73 | Not Active | O=C(c1ccccc1)N(CCCN1CCC(c2noc3cc(F)ccc23)CC1)C1COC1 | half-life [3]: 173 min
16 |  |  | 7.39 | Not Active | O=C(c1ccccc1)N(CCCN1CCC(c2noc3cc(F)ccc23)CC1)CC1CC1 | half-life [3]: 6.9 min
17 | 8.70 |  | 7.46 | Not Active | O=S(=O)(c1ccc(Cl)cc1)N(CCCN1CCC(c2noc3cc(F)ccc23)CC1)C1COC1 | 
18 | 7.73 |  | 7.14 | Not Active | CCCN(CCCN1CCC(c2noc3cc(F)ccc23)CC1)C(=O)c1ccccc1 | half-life [3]: 6.2 min
19 | 8.72 |  | 8.03 | Not Active | O=S(=O)(c1ccccc1)N(CCCN1CCC(c2noc3cc(F)ccc23)CC1)C1COC1 | 
20 | 8.52 |  | 7.82 | Not Active | O=S(=O)(c1ccc(F)cc1)N(CCCN1CCC(c2noc3cc(F)ccc23)CC1)C1COC1 | AUC(0-t) at 24 h [4]: 829 ng·h/mL; half-life [5]: 32.4 min; AUC(0-t) at 24 h [6]: 259 ng·h/mL; half-life [7]: 120 min; Cmax [8]: 142 ng/mL; Tmax [9]: 15 min; bioavailability [10]: 6.3%; concentration at 1 h [11]: 75.4 ng/mL; concentration at 1 h [12]: 2 ng/mL; concentration at 1 h [13]: 129 ng/g; Kp at 1 h [14]: 1.72; concentration at 4 h [15]: 2.7 ng/mL; concentration at 4 h [16]: 10.7 ng/g; Kp at 4 h [17]: 4.03
21 | 7.23 |  | 7.94 | Not Active | CC(C)N(CCCN1CCC(c2noc3cc(F)ccc23)CC1)C(=O)c1ccccc1 | half-life [3]: 31.5 min
